Source: PubChem BioAssay (several laboratories)
This is a sample that favours compounds with a hit; in the whole collection about 5.7% have one here.
Beta cell apopt: inhibitors of cytokine-induced beta cell apoptosis, primary screen, luminescence | INS-1E cytokine-induced death, ATP luminescence, 48 h; percent of positive-control rescue, neutral wells zero | protection from apoptosis, % (test concentration not listed) | hit rate 0.8% among 300,000 | AID 435005, 2010;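 active = Every replicate reaches about 75%, or at least half do and their mean reaches it too, limit read from the data; inconclusive = At least half of replicates reach the limit but their mean does not; inactive = Under half of replicates reach the limit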;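 note: higher means more ATP so stronger rescue from cytokine killing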
Mdm2-MdmX inh: inhibitors of human Mdm2-MdmX association, primary screen, cell-based, luminescence, split luciferase, SaOS-2, uHTS; Protein Mdm4 (Homo sapiens) + E3 ubiquitin-protein ligase Mdm2 (Homo sapiens), …; SaOS-2 split-luciferase Mdm2/MdmX complementation; inhibition, % at 8 µM; hit rate 3% among 330,000; AID 485346, 2010;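 active = inhibition of at least 50% at 8 µM in the primary screen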
Target sequence (O15151 whole entry, looked up): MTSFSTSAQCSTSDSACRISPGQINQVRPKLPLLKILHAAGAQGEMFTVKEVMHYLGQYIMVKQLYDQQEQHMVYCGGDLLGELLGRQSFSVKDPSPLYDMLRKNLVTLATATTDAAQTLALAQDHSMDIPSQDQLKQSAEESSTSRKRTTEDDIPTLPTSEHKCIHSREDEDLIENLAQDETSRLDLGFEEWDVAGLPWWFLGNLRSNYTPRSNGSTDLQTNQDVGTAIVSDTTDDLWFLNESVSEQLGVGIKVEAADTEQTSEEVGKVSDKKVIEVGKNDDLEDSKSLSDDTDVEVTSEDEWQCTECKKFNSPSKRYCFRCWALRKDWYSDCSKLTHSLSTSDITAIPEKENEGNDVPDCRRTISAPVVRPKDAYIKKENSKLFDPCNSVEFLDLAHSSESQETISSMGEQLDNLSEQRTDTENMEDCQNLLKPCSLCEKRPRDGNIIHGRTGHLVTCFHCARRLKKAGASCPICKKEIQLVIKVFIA
Target sequence (Q00987 whole entry, looked up): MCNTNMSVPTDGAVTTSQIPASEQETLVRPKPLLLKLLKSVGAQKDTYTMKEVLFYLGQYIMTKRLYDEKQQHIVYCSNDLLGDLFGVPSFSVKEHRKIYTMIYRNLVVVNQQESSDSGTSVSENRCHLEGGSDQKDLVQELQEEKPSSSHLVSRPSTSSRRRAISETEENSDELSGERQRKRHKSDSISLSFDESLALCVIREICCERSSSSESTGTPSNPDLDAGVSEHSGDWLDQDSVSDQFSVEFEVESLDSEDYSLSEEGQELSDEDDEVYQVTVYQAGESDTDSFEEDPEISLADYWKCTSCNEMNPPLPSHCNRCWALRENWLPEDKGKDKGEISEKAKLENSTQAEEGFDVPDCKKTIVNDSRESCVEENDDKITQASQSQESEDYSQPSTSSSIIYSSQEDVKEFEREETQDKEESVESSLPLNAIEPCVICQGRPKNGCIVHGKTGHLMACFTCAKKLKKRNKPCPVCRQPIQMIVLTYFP
Calb FLC: C. albicans growth inhibition with fluconazole, primary screen, CaCi-2 strain, Alamar Blue fluorescence; C. albicans CaCi-2 (fluconazole-resistant clinical isolate) + fluconazole, 48 h; growth inhibition, % (test concentration not listed); hit rate 0.57% among 300,000; AID 1979, 2009;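 active = growth inhibition above about 58% in most replicates, limit read from the data, passing the limit was not always enough; inconclusive = exactly half the replicates above a set limit; inactive = most replicates below a set limit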;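 note: all wells also contain fluconazole at 8 µg/ml as a sub-toxic cotreatment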
T cruzi repl: inhibitors of intracellular T. cruzi growth, primary screen, luminescence, NIH3T3 host cells | T. cruzi beta-gal in NIH3T3, 90 h | hit rate 1.4% among 300,000 | AID 1885, 2009 | inhibition, % (test concentration not listed);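 active = mean inhibition across valid replicates above about 55%, limit read from the data; inconclusive = mean below that limit but half or more replicates reach it; inactive = mean below it, under half of replicates reach it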;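 note: signal also drops with host cell toxicity which is not excluded here; higher percent means less beta-gal luminescence so fewer parasites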
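Assay system: NIH/3T3 fibroblasts plus reporter T. cruzi. Amount: NIH/3T3 cells, 5,000 per well. Buffer or medium: DMEM, 2% fetal bovine serum. Doses: compound pinned at 50 nL/well, DMSO. Schedule: ≥90 h infection period, 3 h prior cell attachment. Signal: luminescent β-galactosidase signal after 60 min lysis. Read-out: parasite load inhibition, %.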
CSC inhib: cancer stem cell viability inhibitors, primary screen, luminescence. AID 2717, 2010. inhibition, % at 7.5 µM. cancer stem cell-like cells viability. hit rate 1.1% among 300,000; in the data active = inhibition above about 75%; inconclusive = no clear call, values can overlap the other calls; tested in HMLE shEcad cells
SKKanGAS inh: S. pyogenes SKKanGAS growth inhibitors in kanamycin, primary screen, streptokinase expression inhibitor project, SKKanGAS strain, BacTiter-Glo luminescence. inhibition, % at 7.5 µM. 6 h. hit rate 1.3% among 300,000;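 active = mean replicate score, as percent of positive control median, at least 50; inconclusive = mean below 50 but one replicate at or above 50; inactive = mean and every replicate below 50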;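 note: strain carries kanamycin resistance gene driven by streptokinase promoter and grows in 40 µg/ml kanamycin; loss of luminescence reflects streptokinase promoter inhibition or plain growth inhibition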
Numbers stand for hits; - = inactive; ? = inconclusive; . = no result given.

SMILES	Beta cell apopt	Mdm2-MdmX inh	Calb FLC	T cruzi repl	CSC inhib	SKKanGAS inh
CCOC(=O)CSc1nnc(-c2cccs2)n1-c1ccccc1	-	-	-	-	-	-
CCN(CC(=O)Nc1c(F)cccc1F)C(=O)c1cc(S(=O)(=O)N2CCOCC2)ccc1N1CCCC1	-	-	-	-	.	-
COc1ccc(-c2nc(CN3CCN(Cc4cccc(Cl)c4)CC3)c(C)o2)cc1	-	-	-	56.0	-	-
CCOc1ccc(C(=O)NCC(=O)N2CCC3CCCCC3C2)cc1OCC (stereo unspecified)	-	-	-	-	.	-
COc1cc(-c2noc(C)c2C(=O)NCCCn2ccnc2)cc(OC)c1OC	-	-	.	.	-	.
Cc1noc(C)c1-c1nnc(-c2ccc(C(F)(F)F)cc2)o1	-	-	-	-	-	-
Cc1cc(N2C(=O)C(O)=C(C(=O)c3cc4ccccc4o3)C2c2cccs2)no1 (stereo unspecified)	-	-	?	-	-	-
C=CCCC(=O)N1CCC(n2nccc2NC(=O)c2ccccc2C)CC1	.	-	-	-	-	-
CCn1c(C)nc2cc(C(=O)NNC(=S)Nc3ccccc3Cl)ccc21	-	-	-	-	-	-
O=S(=O)(c1ccc2ccccc2c1)N1CCC(c2nc(-c3ccncc3)no2)CC1	-	-	-	71.0	-	-
CN(c1ccccc1)S(=O)(=O)c1ccc(C(=O)Nc2ccncc2)cc1	.	-	-	69.8	-	-
O=C(O)c1cccc(Nc2nc(-c3cccnc3)nc3ccccc23)c1	-	-	-	-	-	-
Cc1ccccc1OC(=O)c1cccc(S(=O)(=O)N2CCN(C)CC2)c1	-	-	.	.	-	.
Cn1c(CC(=O)Nc2ccc(F)cc2)c(Sc2ccccc2)c2ccccc21	-	-	-	-	-	-
C[C@@H](C(=O)NC1CCN(Cc2ccccc2)CC1)N1C(=O)N2CCc3c([nH]c4ccccc34)[C@@]2(C)C1=O	-	-	-	59.2	-	-
N#C/C(=C\c1ccc(N2CCOCC2)cc1)c1ccccc1	-	-	87.4	-	-	-
COc1ccc(-c2cccc(-c3cc(=O)oc4cc(OC)c(OC)c(OC)c34)c2)cc1	.	-	.	.	.	.
O=C1/C(=C/c2ccc([N+](=O)[O-])cc2)C=C(c2ccccc2)N1c1ccccc1	-	-	-	-	-	-
COCCNC(=O)c1cccc(OC2CCN(Cc3ccc(C(=O)OC)cc3)CC2)c1	.	-	-	-	-	-
Cc1cccc(Nc2nc(-c3ccncc3)cs2)c1	-	-	-	60.9	-	-
O=C(Cn1cnc([N+](=O)[O-])n1)N/N=C/c1ccc(O)cc1O	.	-	-	-	80	-
Cc1cc(/C=N/N2CCN(C)CC2)c(C)n1-c1ccccc1F	-	-	-	67.1	-	-
Cc1cc(NC(=O)c2ccc([N+](=O)[O-])o2)ccc1NC(=O)c1ccco1	.	.	58	-	.	-
Cc1cc(C)c2sc(NC(=O)c3ccc([N+](=O)[O-])o3)nc2c1	-	-	-	59.3	92.2	-
O=C(Nc1ccncc1)c1cc(-c2cccc(Br)c2)nc2ccccc12	-	-	-	-	106.1	-
COc1cc(C(=O)Oc2ccccc2/C=N/NC(=O)c2ccc(C)cc2)cc(OC)c1OC	103	-	-	-	-	-
Nc1ncc2c(n1)-c1cc(Cl)ccc1SC2	-	-	-	72	-	-
Cc1c(Cl)ccc2c1NC(=O)[C@]21N[C@@H](Cc2ccccc2)[C@H]2C(=O)N(c3ccc(F)cc3)C(=O)[C@H]21	-	-	89.1	-	-	-
Nc1ccc2nc3c(=O)n(CCc4ccccc4)c(=O)[nH]c3nc2c1	-	-	-	-	76.9	-
